Measured values reported in ChEMBL document CHEMBL1156940, “Modified cap group suberoylanilide hydroxamic acid histone deacetylase inhibitor derivatives reveal improved selective antileukemic activity” (J Med Chem, 2010).
Calls of active or inactive are those of the source. The rule behind the calls is not given here.

Experiments:
[1] = system: SK-BR-3; assay: Antiproliferative activity against human SK-BR-3 cells after 48 hrs by cell titer-glo assay; assay type: functional, cell-based; conditions: SK-BR-3, 48 h
[2] = system: HT-29; assay: Antiproliferative activity against human HT-29 cells after 48 hrs by cell titer-glo assay; assay type: functional, cell-based; conditions: HT-29, 48 h
[3] = system: U-937; assay: Antiproliferative activity against human U937 cells after 48 hrs by cell titer-glo assay; assay type: functional, cell-based; conditions: U-937, 48 h
Outline: (§1)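 Cells kept in RPMI-1640 with 10% FBS at 37 °C, 5% CO2. 10^4 suspension cells were plated immediately before dosing. Compounds were added at 0.1–100 µM, final 1% DMSO, with DMSO vehicle control, and incubated 48 h. CellTiter-Glo luminescence was read. EC50 is the dose reducing luminescence to 50% of untreated cultures.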

[4] = system: Jurkat; assay: Antiproliferative activity against human Jurkat JA16 cells after 48 hrs by cell titer-glo assay; assay type: functional, cell-based
[5] = system: HL-60; assay: Antiproliferative activity against human HL60 cells after 48 hrs by cell titer-glo assay; assay type: functional, cell-based; conditions: HL-60, 48 h
[6] = system: K562; assay: Antiproliferative activity against human K562 cells after 48 hrs by cell titer-glo assay; assay type: functional, cell-based; conditions: K562, 48 h; outline: as §1
[7] = molecular target: Histone deacetylase 1 (Homo sapiens) (UniProt Q13547); assay: Inhibition of recombinant FLAG-tagged HDAC1 assessed as [3H]acetic acid release preincubated for 30 mins measured after 2 hrs by scintillation counting
Histone deacetylase 1 (Homo sapiens), sequence (Q13547 whole entry): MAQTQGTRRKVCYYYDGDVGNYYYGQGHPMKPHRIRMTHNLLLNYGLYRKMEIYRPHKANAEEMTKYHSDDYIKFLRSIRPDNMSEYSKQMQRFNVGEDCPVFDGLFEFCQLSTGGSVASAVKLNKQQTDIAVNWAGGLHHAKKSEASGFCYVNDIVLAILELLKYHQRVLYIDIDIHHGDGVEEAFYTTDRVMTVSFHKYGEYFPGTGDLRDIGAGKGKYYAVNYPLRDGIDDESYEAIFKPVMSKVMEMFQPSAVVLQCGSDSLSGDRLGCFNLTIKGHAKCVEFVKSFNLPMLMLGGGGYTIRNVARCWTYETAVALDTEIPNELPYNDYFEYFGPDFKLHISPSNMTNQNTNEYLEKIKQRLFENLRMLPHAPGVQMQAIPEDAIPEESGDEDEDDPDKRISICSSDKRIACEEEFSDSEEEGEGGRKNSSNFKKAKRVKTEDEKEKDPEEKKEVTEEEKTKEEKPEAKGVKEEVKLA
Outline: (§2)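 FLAG-tagged HDAC1 or HDAC6 was immunopurified from stably expressing cell lines and washed in HDAC buffer (10 mM Tris-HCl pH 8.0, 10 mM NaCl, 10% glycerol). Enzyme was preincubated with inhibitor (1 µM) for 30 min at 4 °C, then given 20 000 cpm [3H]peracetylated H4 peptide for 2 h at 37 °C. The reaction was stopped with acetic acid/HCl, extracted into ethyl acetate, and released [3H]acetate counted by scintillation.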

[8] = molecular target: T1, Protein deacetylase HDAC6 (Homo sapiens) (UniProt Q9UBN7); assay: Inhibition of recombinant FLAG-tagged HDAC6 assessed as [3H]acetic acid release preincubated for 30 mins measured after 2 hrs by scintillation counting; outline: as §2
T1 sequence (whole entry): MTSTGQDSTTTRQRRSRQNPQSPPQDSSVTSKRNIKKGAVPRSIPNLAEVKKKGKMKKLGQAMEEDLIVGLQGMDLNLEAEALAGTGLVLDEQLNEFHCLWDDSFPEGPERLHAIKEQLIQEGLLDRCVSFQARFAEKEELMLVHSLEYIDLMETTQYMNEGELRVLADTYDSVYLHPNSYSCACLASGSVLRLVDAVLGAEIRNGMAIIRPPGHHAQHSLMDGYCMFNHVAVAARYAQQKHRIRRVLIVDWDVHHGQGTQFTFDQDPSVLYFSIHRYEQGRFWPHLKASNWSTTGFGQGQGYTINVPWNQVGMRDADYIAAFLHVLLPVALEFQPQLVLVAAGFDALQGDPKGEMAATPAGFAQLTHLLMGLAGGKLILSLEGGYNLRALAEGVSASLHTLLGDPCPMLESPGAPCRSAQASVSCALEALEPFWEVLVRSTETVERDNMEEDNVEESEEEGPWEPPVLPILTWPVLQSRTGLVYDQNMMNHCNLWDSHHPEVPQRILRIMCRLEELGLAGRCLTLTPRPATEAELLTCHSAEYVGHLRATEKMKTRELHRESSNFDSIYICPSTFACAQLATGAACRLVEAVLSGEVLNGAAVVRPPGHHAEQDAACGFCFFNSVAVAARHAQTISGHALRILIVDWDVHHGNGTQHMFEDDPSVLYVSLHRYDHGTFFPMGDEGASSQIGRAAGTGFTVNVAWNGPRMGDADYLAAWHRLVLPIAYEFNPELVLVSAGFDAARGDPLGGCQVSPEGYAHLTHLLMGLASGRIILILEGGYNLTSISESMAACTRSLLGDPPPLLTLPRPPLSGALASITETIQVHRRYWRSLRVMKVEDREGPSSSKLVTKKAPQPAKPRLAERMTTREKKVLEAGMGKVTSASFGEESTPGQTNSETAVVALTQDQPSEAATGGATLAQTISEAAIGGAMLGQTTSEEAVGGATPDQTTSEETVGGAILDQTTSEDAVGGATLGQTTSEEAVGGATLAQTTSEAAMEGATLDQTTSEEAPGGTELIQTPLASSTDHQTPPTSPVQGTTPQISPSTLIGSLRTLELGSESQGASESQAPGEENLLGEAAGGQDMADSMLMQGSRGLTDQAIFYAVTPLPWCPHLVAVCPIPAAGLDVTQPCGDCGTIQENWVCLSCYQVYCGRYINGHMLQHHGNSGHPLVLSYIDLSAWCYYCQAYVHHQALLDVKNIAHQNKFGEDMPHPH

Compound | EC50 [1] [µM] | EC50 [2] [µM] | EC50 [3] [µM] | EC50 [4] [µM] | EC50 [5] [µM] | EC50 [6] [µM] | Activity [7] | Activity [8]
O=C(CCCCCCC(=O)Nc1ccccc1-c1ccccc1)NO | 73.5 | 27 | 14 | – | – | – | – | –
O=C(CCCCCCC(=O)Nc1ccccc1Br)NO | 17.5 | 17 | 6.8 | – | – | – | – | –
O=C(CCCCCCC(=O)Nc1ccc([N+](=O)[O-])cc1)NO | 58 | 76 | 22 | – | – | – | – | –
Nc1ccc(NC(=O)CCCCCCC(=O)NO)cc1 | 8.5 | 18 | 6.4 | – | – | – | – | –
N#Cc1ccc(NC(=O)CCCCCCC(=O)NO)cc1 | 8.8 | 42 | 7 | – | – | – | – | –
O=C(CCCCCCC(=O)NO)NO [SUBEROHYDROXAMIC ACID] | 27 | 32 | 23 | – | – | – | – | –

Now from value to compound:

EC50 [1] [µM] | EC50 [2] [µM] | EC50 [3] [µM] | EC50 [4] [µM] | EC50 [5] [µM] | EC50 [6] [µM] | Activity [7] | Activity [8] | Compound
1.9 | 1.4 | 0.5 | 0.64 | 1.25 | 2.4 | Active | Active | O=C(CCCCCCC(=O)Nc1cccc(F)c1)NO
2 | 1 | 0.35 | 0.58 | 2.1 | 3.5 | Active | Active | O=C(CCCCCCC(=O)Nc1cccc(Cl)c1)NO
1.8 | 0.85 | 0.35 | 0.4 | 1.16 | 3 | Active | Active | O=C(CCCCCCC(=O)Nc1ccc2ccccc2c1)NO
11 | 15 | 6.4 | – | – | – | – | – | O=C(CCCCCCC(=O)Nc1ccc(O)cc1)NO
